{"data": "Measured values pooled from the literature", "target": "Dual specificity tyrosine-phosphorylation-regulated kinase 2 (DYRK2, Homo sapiens, UniProt Q92630)", "technique": "competition with immobilised ligand", "Residues used in one study (Q92630 1-601)": "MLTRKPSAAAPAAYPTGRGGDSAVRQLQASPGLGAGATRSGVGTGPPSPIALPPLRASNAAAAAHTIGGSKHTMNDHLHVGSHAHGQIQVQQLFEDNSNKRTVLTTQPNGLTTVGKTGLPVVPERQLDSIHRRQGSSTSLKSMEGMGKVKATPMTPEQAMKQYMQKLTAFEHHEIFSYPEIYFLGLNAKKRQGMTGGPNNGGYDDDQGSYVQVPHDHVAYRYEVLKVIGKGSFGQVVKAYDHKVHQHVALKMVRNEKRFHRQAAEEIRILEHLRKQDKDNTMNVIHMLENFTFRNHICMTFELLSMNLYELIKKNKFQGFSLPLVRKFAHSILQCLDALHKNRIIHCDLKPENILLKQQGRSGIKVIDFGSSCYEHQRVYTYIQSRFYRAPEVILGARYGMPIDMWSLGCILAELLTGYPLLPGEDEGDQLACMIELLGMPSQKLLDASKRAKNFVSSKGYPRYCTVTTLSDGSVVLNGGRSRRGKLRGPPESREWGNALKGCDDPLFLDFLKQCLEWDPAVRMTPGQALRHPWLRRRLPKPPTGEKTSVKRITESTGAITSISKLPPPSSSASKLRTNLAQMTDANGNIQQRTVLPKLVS", "note": "Lines come from different studies, so protocols differ."}
{"SMILES": "C=CC(=O)N1CCC(C(=O)NCC(=O)N2CCN(c3nc(-c4cnc(N)nc4C(F)F)nc(N4CCOCC4)n3)CC2)CC1", "test": "binding", "conditions": "1 µM", "remaining binding [%]": 80}
{"SMILES": "CCN1CCN(Cc2ccc(C(=O)Nc3ccc(C)c(Oc4ccc5c(c4)CC(=O)N5)c3)cc2C(F)(F)F)CC1", "test": "binding", "conditions": "1 µM", "remaining binding [%]": 95}
{"SMILES": "O=C(NCCCN1CCOCC1)c1ccc(Nc2ncc(Cl)c(-c3ccc(Cl)s3)n2)cc1", "test": "binding", "conditions": "1 µM", "remaining binding [%]": 2.9}
{"SMILES": "COc1cnc(Nc2cccc(S(N)(=O)=O)c2)nc1N1CCN(c2ccccc2)CC1", "test": "binding", "conditions": "1 µM", "remaining binding [%]": 70}
{"SMILES": "Cc1cnc(Nc2ccc(C(=O)N3CCC(N4CCCC4)CC3)cc2)nc1-c1cc2ccccc2s1", "test": "binding", "conditions": "1 µM", "remaining binding [%]": 1.3}
{"SMILES": "C[C@H](c1ccc(F)cc1)N(Cc1cccc(C(=O)O)c1)C(=O)c1cnc2ccccc2c1", "test": "cell-free assay", "conditions": "1 µM", "remaining binding [%]": 85}
{"SMILES": "O=C(NCC1CCOCC1)c1n[nH]cc1NC(=O)c1c(F)cccc1F", "test": "binding", "conditions": "1 µM", "remaining binding [%]": 8.3}
{"SMILES": "CS(=O)(=O)N1CCCC(NC(=O)[C@H](CCC2CCCCC2)NC(=O)c2ccc(CNc3ncnc4c3nnn4-c3ccccc3)cc2)C1 (stereo partly shown)", "test": "cell-free assay", "conditions": "0.1 µM", "remaining binding [%]": 100}
{"SMILES": "CN(CCCC(F)(F)F)c1nccc(-c2cnn3ncccc23)n1", "test": "binding", "conditions": "1 µM", "remaining binding [%]": 77}
{"SMILES": "C[C@@]1(Cc2ccc(C#N)cc2)C(=O)N(c2cc(Cl)cc(Cl)c2)c2ncc(C(=O)NC3(c4nc(C5CCC5)no4)CC3)n21", "test": "cell-free assay", "conditions": "1 µM", "remaining binding [%]": 93}
{"SMILES": "c1cncc(-c2cccc(Nc3nccc(NC4CCCCC4)n3)c2)c1", "test": "binding", "conditions": "10 µM", "remaining binding [%]": 78}
{"SMILES": "CCCOc1ccc([C@H]2[C@H](C(=O)O)[C@@H](c3ccc4c(c3)OCO4)CN2CC(=O)Nc2c(CC)cccc2CC)cc1", "test": "cell-free assay", "conditions": "1 µM", "remaining binding [%]": 74}
{"SMILES": "O=C(c1ccc(Nc2ncc(Cl)c(-c3ccc(Cl)s3)n2)cc1)N1CCC(N2CCCC2)CC1", "test": "binding", "conditions": "1 µM", "remaining binding [%]": 3.8}
